The source of these data is PubChem BioAssay AID720574 (Broad Institute, 2013).

Screen size: about 96,000 compounds; about 140 (0.15%) were called active. The sample holds actives, similar compounds and a random draw of the others, so the mix is not that of the screen. Values without a mark were called inactive.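 The calls were made as follows: active = mean replicate inhibition above about 25%, with at least 55% of replicates also reaching it (limit read from the data, passing the limit was not always enough); inconclusive = only one of those two conditions met; inactive = neither condition met.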

Sequence of Lysine-specific demethylase 4C (Homo sapiens) (Q9H3R0 2-372 limits assumed): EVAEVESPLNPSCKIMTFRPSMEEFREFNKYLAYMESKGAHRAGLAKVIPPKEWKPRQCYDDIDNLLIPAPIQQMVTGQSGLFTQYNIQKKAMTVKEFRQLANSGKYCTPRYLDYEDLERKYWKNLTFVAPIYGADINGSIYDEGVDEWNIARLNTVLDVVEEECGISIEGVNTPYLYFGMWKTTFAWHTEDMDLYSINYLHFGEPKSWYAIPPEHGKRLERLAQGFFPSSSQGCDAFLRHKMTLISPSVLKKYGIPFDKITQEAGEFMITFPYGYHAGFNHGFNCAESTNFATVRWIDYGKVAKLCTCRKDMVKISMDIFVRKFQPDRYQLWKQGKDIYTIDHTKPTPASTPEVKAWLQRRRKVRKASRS

The experiment concerns the target Lysine-specific demethylase 4C (Homo sapiens) (UniProt Q9H3R0). Briefly: inhibitors of GASC-1 (KDM4C) histone demethylase, primary screen, biochemical, single concentration HTS (AID 720574). As to conditions: GST-KDM4C 2-372, H3K9me3 peptide, LANCE TR-FRET; at 12.5 µM; active compounds read high. The procedure, abridged:
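Material: GST-tagged GASC-1 (JMJD2C) catalytic fragment, aa 2-372. Input: enzyme final amount 10 nM. Medium: HEPES buffer, pH 7.5, plus ascorbate. Reagent: H3K9me3 peptide substrate, Fe(II), 2-oxoglutarate. Doses: single dose. Times: reaction 30 min RT, detection step 1 h RT. Measured by: LANCE TR-FRET. Evaluation: Fall in 671/618 emission ratio as inhibition.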
In general terms: Time-resolved FRET reads energy transfer from a long-lived donor to a nearby acceptor.
Broadly, the inhibition is the drop in the measured response relative to a control, in per cent. Regarding `CO[C@H]1CN(C)C(=O)c2cc(NS(C)(=O)=O)ccc2OC[C@@H](C)N(C(=O)NC(C)C)C[C@@H]1C`, the inhibition was 1.54%.

In the case of `CN1C(=O)c2cc(NC(=O)C3CCCC3)ccc2OC[C@@H]2O[C@@H](CC(=O)NCCc3ccncc3)CC[C@@H]21`, the inhibition was 1.45%.

Turning to `COc1ccccc1S(=O)(=O)N[C@@H]1C=C[C@H](CC(=O)NCc2cccc(F)c2)O[C@H]1CO`, the inhibition was -0.0955%.

For `CCCC(=O)Nc1ccc2c(c1)C(=O)N(C)[C@@H]1CC[C@H](CC(=O)NCCOC)O[C@H]1CO2`, the inhibition was 0.186%.

With `O=C(NC1Cc2ccccc2C1)[C@H]1[C@H](CO)[C@H]2Cn3c(ccc(C4=CCCCC4)c3=O)[C@H]2N1CC1CC1`, the inhibition is 3.76%.

As to `COc1ccc2c3c([nH]c2c1)[C@@H](CO)N(Cc1ccccc1)CC31CCN(Cc2cncnc2)CC1`, the inhibition was -1.85%.

As for `Cc1ccc(S(=O)(=O)N[C@H]2CC[C@@H](CC(=O)N3CCc4ccccc4C3)O[C@H]2CO)cc1`, the inhibition was 0.126%.

Consider `CCCNC(=O)C[C@@H]1CC[C@H]2[C@H](COc3ccc(NC(=O)CCC)cc3C(=O)N2C)O1`, for which the inhibition was 1.75%.

Regarding `CCC(=O)Nc1ccc2c(c1)C(=O)N(C)C[C@@H](OC)[C@@H](C)CN(C(=O)CN(C)C)[C@@H](C)CO2`, the inhibition was 1.55%.

Turning to `CN(C)C(=O)C[C@@H]1C[C@@H]2c3cc(NC(=O)NC4CCCCC4)ccc3O[C@@H]2[C@H](CO)O1`, the inhibition was -1.19%.

Turning to `C[C@H](CO)N1C[C@H](C)[C@@H](CN(C)S(=O)(=O)c2ccccc2)Oc2ncc(C#Cc3ccccc3F)cc2C1=O`, the inhibition was -3.49%.

For the molecule `CC(=O)N1CC2(C1)[C@@H](c1ccccc1)[C@@H](CO)N2C(=O)c1cnccn1`, the inhibition is 0.148%.

In the case of `CC(C)(C)[S@@](=O)N1Cc2cc(C(=O)N3CCOCC3)nc(-c3cccc(-c4ccc(C#N)cc4)c3)c2[C@H]1CCO`, the inhibition is 1.6%.

For `CO[C@@H]1CN(C)C(=O)c2ccc(NC(C)=O)cc2OC[C@@H](C)N(CC2CC2)C[C@H]1C`, the inhibition is 2.5%.

Regarding `COCC(=O)Nc1ccc2c(c1)[C@@H]1C[C@H](CC(=O)NCc3ccc(-c4ccccc4)cc3)O[C@H](CO)[C@@H]1O2`, the inhibition was -3.13%.

Consider `CCC(=O)Nc1ccc2c(c1)C(=O)N(C)[C@@H]1CC[C@H](CC(=O)NCc3ccccc3)O[C@H]1CO2`, for which the inhibition was 1.95%.

As for `O=C(CN1CCOCC1)N1CC(=O)N2[C@H](C1)[C@H](c1ccc(/C=C/c3ccccc3)cc1)[C@@H]2CO`, the inhibition was 0.257%.

For `O=C(Nc1ccccc1)N1CC(=O)N2[C@@H](CO)[C@H](c3ccc(C#CC4CCCC4)cc3)[C@@H]2C1`, the inhibition was 0.422%.
